Reference: publication PMC3248997 (Bioorganic & medicinal chemistry, 2011)
Where two headings read alike, the source gives them in different places.

Tests used:
[1] = intracerebroventricular injection of 10 nmol; cited from earlier work
[2] = test system: COX activity (PGE2 and 6-keto-PGF1α formation) in brain homogenates; assay: Inhibition of COX activity in tissue extract; format: biochemical, C57BL/6 mice
Summary of the method: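 C57BL/6 mouse brain homogenate prepared on ice in 50 mM Tris pH 7.4 with 1 mM phenol and protease inhibitors. 20 µg homogenate preincubated with test compound or vehicle. 150 µM arachidonic acid added at 37°C. Stopped after 5 min by acidifying to pH 2.5 with formic acid and chilling. Prostanoids extracted with ethyl acetate/hexane (7:1). PGE2 and 6-keto-PGF1α quantified by GC-MS/MS.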

[3] = in vivo
[4] = test system: PGE2 formation in brain tissue from COX-1−/− mice; format: biochemical; settings: 0.8 µM; brain tissue from LPS stimulated COX-1−/− mice
[5] = test system: COX-2 in primary human leukocytes; settings: unclear which pyrazolone(s) were added; cited from earlier work
[6] = test system: COX-2 in murine macrophages; settings: unclear which pyrazolone(s) were added; cited from earlier work
[7] = cited from earlier work
[8] = cited from earlier work; remark: listed apart in the source

**Q.** Which antinociception [1] does the source give for `CCCCC/C=C\C/C=C\C/C=C\C/C=C\CCCC(=O)Nc1ccc(O)cc1` [AM404, N-arachidonoylaminophenol] here?
**A.** Its antinociception is “Antinociception was observed”.

**Q.** Which results are given for `CCCCC/C=C\C/C=C\C/C=C\C/C=C\CCCC(=O)Nc1c(C)n(C)n(-c2ccccc2)c1=O` [compound 6, (5Z,8Z,11Z,14Z)-Icosa-5,8,11,14-tetraenoic acid (1,5-dimethyl-3-oxo-2-phenyl-2,3-dihydro-1H-pyrazol-4-yl)-amide]?
**A.** effect on PGE2 formation ([2]; brain homogenates, concentration range 100 nM to 100 µM): no effect; amount in mouse brain cell homogenates ([3]; C57BL/6, mouse): 39 pg/sample; formation in brain of FAAH−/− mice as compared to wild type mice ([3]; FAAH−/− knockout compared with wild type (C57BL/6), mouse, 5 days): about 6%

**Q.** With `CCCCC/C=C\C/C=C\C/C=C\C/C=C\CCCC(=O)N(C)c1c(C)n(C)n(-c2ccccc2)c1=O` [compound 5, (5Z,8Z,11Z,14Z)-Icosa-5,8,11,14-tetraenoic acid (1,5-dimethyl-3-oxo-2-phenyl-2,3-dihydro-1H-pyrazol-4-yl)-methyl-amide] as the compound, how does the “formation of PGE2” value [4] read?
**A.** The value was “did not observe any formation of PGE2”.

**Q.** What about the “lowering of IC50 by the FAAH inhibitor URB532” value ([2]; inhibition of PGE2 formation in mouse brain homogenates) of the same compound?
**A.** Its value is “more than 200 fold”.

**Q.** And the “formation in brain of FAAH−/− mice as compared to wild type mice” value (dipyrone for 5 days)?
**A.** Its value is “less than 2%”.

**Q.** What about the “amount in mouse brain cell homogenates” value (representative chromatogram, Figure 9 B) of the same compound?
**A.** Its value is 2.4 pg/sample.

**Q.** What does the source list for `Cc1c(N(C)CS(=O)(=O)[O-])c(=O)n(-c2ccccc2)n1C.[Na+]` [compound 1, sodium N-(2,3-dimethyl-5-oxo-1-phenyl-3-pyrazolin-4-yl)-N-methylaminomethanesulphonate]?
**A.** activity against COX-2 [5]: ~21 µg/mL; activity against COX-2 [6]: approximately 12 µg ml^−1; time detectable in the serum ([7]; following intravenous administration): about 15 min; detectability in the serum after oral intake ([7]; oral intake): not detectable

**Q.** With `Cc1c(N)c(=O)n(-c2ccccc2)n1C` [compound 3, 4-aminoantipyrine] as the compound, how does the “concentration in the cerebrospinal fluid” value [8] read?
**A.** Its value is 1 to 7 µg/mL.

**Q.** What does the source list for `CNc1c(C)n(C)n(-c2ccccc2)c1=O` [compound 2, 4-methylaminoantipyrine]?
**A.** bioavailability ([7]; after oral administration of dipyrone): 85%; average elimination half-life (t1/2) [7]: 2.6 to 3.5 h; tmax ([7]; time to maximal systemic concentrations): 1.2 to 2.0 h; concentration in the cerebrospinal fluid [8]: 5 to 30 µg/mL
